One may read the IC50 as the concentration needed to halve the response being measured. The term inhibition denotes the drop in the measured response relative to a control, in per cent.

In experiment [1] the target is T1, Hormone-sensitive lipase (Homo sapiens, UniProt Q05469).
T1 sequence (Q05469 whole entry): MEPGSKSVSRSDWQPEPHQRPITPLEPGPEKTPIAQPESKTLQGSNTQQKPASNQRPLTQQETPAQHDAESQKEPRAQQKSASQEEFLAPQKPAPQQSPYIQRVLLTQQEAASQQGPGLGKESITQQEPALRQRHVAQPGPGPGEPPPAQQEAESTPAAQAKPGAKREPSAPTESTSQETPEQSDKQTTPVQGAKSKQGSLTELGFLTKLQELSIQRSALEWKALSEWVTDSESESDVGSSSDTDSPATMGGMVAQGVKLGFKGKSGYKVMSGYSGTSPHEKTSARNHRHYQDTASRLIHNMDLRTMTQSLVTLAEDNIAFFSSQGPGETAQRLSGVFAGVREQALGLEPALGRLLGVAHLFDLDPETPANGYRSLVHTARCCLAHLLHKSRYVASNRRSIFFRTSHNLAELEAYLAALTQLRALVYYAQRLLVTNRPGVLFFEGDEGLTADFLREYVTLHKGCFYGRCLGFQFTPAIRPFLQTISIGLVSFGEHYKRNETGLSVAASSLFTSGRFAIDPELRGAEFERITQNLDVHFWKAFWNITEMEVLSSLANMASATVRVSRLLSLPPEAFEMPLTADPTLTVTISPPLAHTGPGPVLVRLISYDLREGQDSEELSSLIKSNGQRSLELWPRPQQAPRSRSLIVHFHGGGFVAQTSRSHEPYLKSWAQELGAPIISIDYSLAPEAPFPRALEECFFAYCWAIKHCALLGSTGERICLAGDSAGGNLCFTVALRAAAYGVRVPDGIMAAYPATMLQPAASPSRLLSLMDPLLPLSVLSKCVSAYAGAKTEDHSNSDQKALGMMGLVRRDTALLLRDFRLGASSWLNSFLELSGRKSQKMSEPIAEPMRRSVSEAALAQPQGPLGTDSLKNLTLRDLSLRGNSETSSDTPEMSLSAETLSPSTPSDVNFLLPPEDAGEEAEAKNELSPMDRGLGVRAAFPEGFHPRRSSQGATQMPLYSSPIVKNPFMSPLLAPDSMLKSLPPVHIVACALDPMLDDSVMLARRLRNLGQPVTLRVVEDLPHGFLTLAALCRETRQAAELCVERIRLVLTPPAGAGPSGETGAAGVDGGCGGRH
As to the kind of experiment: Inhibition of human recombinant hormone sensitive lipase. In outline: (§1)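 Purified recombinant human HSL (specific activity 2.6 U/mg protein) with triolein substrate. Activity measured at 37 °C as ³H-oleic acid release over time from a ³H-trioleoylglycerol emulsion stabilized with phospholipids. Bovine serum albumin served as fatty acid acceptor.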

For experiment [2], the target named is T2, Hormone-sensitive lipase (Homo sapiens) (UniProt Q05469).
T2 sequence (whole entry): T1 sequence (Q05469 whole entry)
As to the kind of experiment: Inhibition of recombinant human hormone sensitive lipase (HSL). Also noted: concentration or dose not given beside the values. Conditions: concentration not given here. A digest of the protocol:
as §1

For `CCCC(=O)Nc1ccc(OC(=O)NN2CCOCC2)cc1`, the 50% inhibitory concentration (IC50) in experiment [1] turned out to be 3200 nM. Further, the inhibition in experiment [2] was determined as 84%.
With `CC(=O)Nc1ccc(OC(=O)NN2CCc3ccccc3C2)cc1`, the inhibition in experiment [2] is 7%.
As for `O=C(NN1CCCCC1)Oc1ccc(Cl)cc1`, in experiment [2], the inhibition was 99%.
Turning to `CC1c2ccccc2CCN1NC(=O)Oc1ccc(Cl)cc1` (stereo unspecified), in experiment [1], the IC50 came out at 32 nM. Also, the inhibition in experiment [2] amounted to 91%.
Turning to `CN(C(=O)Oc1ccc(Cl)cc1)N1CCc2ccccc2C1`, the inhibition in experiment [2] was found to be 2%.
For `O=C(NN1CCc2ccccc2C1)Oc1ccccc1`, the IC50 in experiment [1] turned out to be 205 nM.
For the compound `O=C(NN1CCOCC1)Oc1ccc(Cl)cc1`, the 50% inhibitory concentration (IC50) in experiment [1] was 184 nM. For the same compound, the inhibition in experiment [2] is 99%.
Turning to `CCOC(=O)NN1CCc2ccccc2C1`, the inhibition in experiment [2] was 9%.
Consider `CC1Cc2ccccc2CN1NC(=O)Oc1ccc(Cl)cc1` (stereo unspecified), for which the IC50 in experiment [1] came out at 35 nM. The inhibition in experiment [2] was 99%.
`O=C(NN1CCc2ccccc2C1)Oc1ccc(C(=O)c2ccccc2)cc1`: the inhibition in experiment [2] turned out to be 21%.
`O=C(NN1CCc2ccccc2C1)Oc1c(Cl)cccc1Cl`: the inhibition in experiment [2] worked out at 3%.
`CCOC(=O)Cc1ccc(OC(=O)NN2CCOCC2)cc1`: in experiment [1], the IC50 amounted to 138 nM. The inhibition in experiment [2] turned out to be 99%.
For `CN1CCN(NC(=O)Oc2ccc(Cl)cc2)CC1` the same measures were 515 nM and 98%.
For `COc1ccccc1OC(=O)NN1CCc2ccccc2C1`, in experiment [2], the inhibition turned out to be 76%.
As to `CC(C)(C)CC(=O)Nc1ccc(OC(=O)NN2CCOCC2)cc1`, the concentration for half-maximal inhibition (IC50) in experiment [1] came out at 47 nM. Further, in experiment [2], the inhibition is 99%.
For `CC(C)(C)C1CCC(C(=O)Nc2ccc(OC(=O)NN3CCOCC3)cc2)CC1` (stereo unspecified) the same measures were 1 nM and 100%.
For `COC(=O)Cc1ccc(OC(=O)NN2CCOCC2)cc1` the same measures were 716 nM and 95%.
For the compound `O=C(NN1CCc2ccccc2C1)OCc1ccccc1`, the inhibition in experiment [2] is 4%.
With `CC(=O)Nc1ccc(OC(=O)NN2CCOCC2)cc1`, in experiment [2], the inhibition was determined as 20%.
For the compound `O=C(NN1CCc2ccccc2C1)Oc1ccc(Cc2ccccc2)cc1`, the IC50 in experiment [1] turned out to be 97 nM. In addition, in experiment [2], the inhibition was 97%.
On to `COC(=O)c1ccc(OC(=O)NN2CCc3ccccc3C2)cc1`, for which the inhibition in experiment [2] was 57%.
Turning to `CC(C)(C)OC(=O)NN1CCc2ccccc2C1`, in experiment [2], the inhibition came out at 8%.
Consider `O=C(Cc1ccc(OC(=O)NN2CCOCC2)cc1)OCc1ccccc1`, for which the IC50 in experiment [1] came out at 5 nM. Further, in experiment [2], the inhibition amounted to 100%.
With `CC(C)(C)OC(=O)Nc1ccc(OC(=O)NN2CCc3ccccc3C2)cc1`, in experiment [2], the inhibition came to 98%.
`O=C(NN1CCCC1)Oc1ccc(Cl)cc1`: in experiment [1], the IC50 was found to be 24 nM. Further, the inhibition in experiment [2] is 100%.
For the compound `O=C(NN1CCOCC1)Oc1ccc(NC(=O)C2CCCCC2)cc1`, in experiment [1], the IC50 was 10 nM. In addition, the inhibition in experiment [2] was found to be 99%.
Consider `COc1ccc(OC(=O)NN2CCc3ccccc3C2)cc1`, for which the inhibition in experiment [2] stood at 97%.
The same measure, in the same setting: in the case of `O=C(NN1CCc2ccccc2C1)Oc1ccc(Cl)cc1` it was 98%.
